Experimental data: ChEMBL document CHEMBL1122391, “2-benzazepines. 6. Synthesis and pharmacological properties of the metabolites of 9-chloro-7-(2-chlorophenyl)-5H-pyrimido[5,4-d] [2]benzazepine” (J Med Chem, 1983)

Tests used:
Mus musculus [1] = organism: Mus musculus; experiment: Effective dose required for […] in mice in rotarod test; type: functional
Mus musculus [2] = experiment: Effective dose required to prevent convulsions in mice after iv administration of 70 mg/kg of metrazole compound in antipentylene tetrazole test; type: functional
Method in brief: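 Male CF-1 mice, 50–54 days old, tested by a modified Everett–Richards method. Metrazole 70 mg/kg is given iv, and convulsions are scored.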

[3] = biological target: GABA-A receptor; anion channel; experiment: Displacement of [3H]diazepam binding in rat brain membranes; type: cell membranes

| SMILES | ED50 (Mus musculus [1]) [mg/kg] | ED50 (Mus musculus [2]) [mg/kg] | IC50 [3] [nM] |
| --- | --- | --- | --- |
| CN1C(=O)CN=C(c2ccccc2)c2cc(Cl)ccc21 [DIAZEPAM] | 2.6 | 1.4 | – |
| [O-][n+]1cnc2c(c1)CN=C(c1ccccc1Cl)c1cc(Cl)ccc1-2 | 4.9 | 0.65 | 1.25 |
| OC1N=C(c2ccccc2Cl)c2cc(Cl)ccc2-c2ncncc21 (centres undefined) | 4.8 | 0.74 | 6.4 |
| Oc1ccc(C2=NCc3cncnc3-c3ccc(Cl)cc32)c(Cl)c1 | > 1000 | > 100 | 100 |
| Clc1ccc2c(c1)C(c1ccccc1Cl)=NCc1cncnc1-2 | 1.4 | 0.59 | 1.7 |
